{"data": "Measured values gathered from unrelated publications", "target": "Glycogen synthase kinase-3 beta (GSK3B, Homo sapiens, UniProt P49841)", "technique": "competition with immobilised ligand", "note": "Compare with care: the assays were run in different laboratories."}
{"SMILES": "O=C(Nc1ccc(Oc2ccc(F)cc2)cc1)N1CCc2ncccc2[C@H]1c1ccc(F)cc1", "test": "cell-free assay", "conditions": "1 µM", "remaining binding": "100%"}
{"SMILES": "Cc1cnc(Nc2ccc(C(=O)N3CCC(N4CCCC4)CC3)cc2)nc1-c1cc2ccccc2s1", "test": "binding", "conditions": "1 µM", "remaining binding": "51%"}
{"SMILES": "F[C@@H]1CCN(c2nccc(-c3cnn4ncccc34)n2)C1", "test": "binding", "conditions": "1 µM", "remaining binding": "75%"}
{"SMILES": "C[C@@H]1CN(c2ccc3ncc(-c4ccc5[nH]nc(C6CC6)c5c4)n3n2)C[C@H](C)O1", "test": "binding", "conditions": "0.5 µM", "remaining binding": "74%"}
{"SMILES": "O=C(c1ccc(Nc2ncc(Cl)c(-c3ccc(Cl)s3)n2)cc1)N1CCC(N2CCCC2)CC1", "test": "binding", "conditions": "1 µM", "remaining binding": "60%"}
{"SMILES": "FC(F)(F)Oc1cccc(-c2cnc3ccc(-c4ccncc4)nn23)c1", "test": "cell-free assay", "conditions": "5 µM", "remaining binding": "78%"}
{"SMILES": "CN(C)CC#Cc1ccc(OCCCc2sc(N3CCc4cccc(C(=O)Nc5nc6ccccc6s5)c4C3)nc2C(=O)O)c(F)c1", "test": "cell-free assay", "conditions": "1 µM", "remaining binding": "93%"}
{"SMILES": "O=C(Nc1c[nH]nc1C(=O)NC1CCNCC1)c1cc(F)cc(F)c1", "test": "binding", "conditions": "1 µM", "remaining binding": "0.5%"}
{"SMILES": "CC(C)(C)c1ccc(-c2nc(CBr)nn2-c2cccc(O)c2)cc1", "test": "cell-free assay", "conditions": "10 µM", "remaining binding": "81%"}
{"SMILES": "CN(CCCC(F)(F)F)c1nccc(-c2cnn3ncccc23)n1", "test": "binding", "conditions": "1 µM", "remaining binding": "87%"}
{"SMILES": "O=C(c1ccc(Nc2nccc(-c3cc4ccccc4s3)n2)cc1)N1CCC(N2CCCC2)CC1", "test": "binding", "conditions": "1 µM", "remaining binding": "95%"}
{"SMILES": "N#Cc1ccc(Nc2ccc3[nH]c(=O)[nH]c3c2)c(Cl)c1", "test": "cell-free assay", "conditions": "1 µM", "remaining binding": "96%"}
{"SMILES": "CNC(=O)[C@@H]1CC[C@@H](n2c(-c3ccc4cnccc4c3)nc3ccc(C(=O)NCc4cccc(C(N)=O)c4)cc32)C1", "test": "binding", "conditions": "1 µM", "remaining binding": "95%"}
{"SMILES": "CN([C@@H]1CCc2c(CC(=O)O)c3ccccc3n2C1)S(=O)(=O)c1ccc(F)cc1", "test": "cell-free assay", "conditions": "1 µM", "remaining binding": "93%"}
{"SMILES": "Nc1ncc2c(n1)-c1c([nH]c3ccc(C#CC4CC4)cc13)CCCC2", "test": "binding", "conditions": "1 µM", "remaining binding": "98%"}
{"SMILES": "COc1cc(-c2cn(C3CCc4ccccc4N(CC(F)(F)F)C3=O)nn2)ccc1-n1ccc(C)n1 (stereo not shown)", "test": "cell-free assay", "conditions": "1 µM", "remaining binding": "85%"}
{"SMILES": "C=CC(=O)N1CCC(C(=O)NCC(=O)N2CCN(c3nc(-c4cnc(N)nc4C(F)F)nc(N4CCOCC4)n3)CC2)CC1", "test": "binding", "conditions": "1 µM", "remaining binding": "74%"}
{"SMILES": "Cc1nc(Cc2cccc(C(F)(F)F)c2)sc1-c1ccc(C(N)=O)nc1", "test": "cell-free assay", "conditions": "1 µM", "remaining binding": "100%"}
{"SMILES": "N#Cc1ccccc1CSc1nnc2c(n1)[nH]c1ccccc12", "test": "binding", "conditions": "10 µM", "remaining binding": "100%"}
